Measured values from ChEMBL document CHEMBL1139389, “Discovery of the Poly(ADP-ribose) polymerase (PARP) inhibitor 2-[(R)-2-methylpyrrolidin-2-yl]-1H-benzimidazole-4-carboxamide (ABT-888) for the treatment of cancer” (J Med Chem, 2009).

Key:
MX1 = assay: animal or person; conditions: Mus musculus, MX1, ip, 816 h, read-out: TGI
B16-F10 [1] = assay: Antitumor activity against mouse B16F10 cells xenografted in C57BL/6 mouse assessed as tumor volume at 50 mg/kg/day, po after 14 days; format: functional
B16-F10 [2] = assay: Antitumor activity against mouse B16F10 cells xenografted in C57BL/6 mouse assessed as growth inhibition at 50 mg/kg/day, po after 14 days relative to control; format: functional; conditions: B16-F10, 336 h, read-out: TGI
B16-F10 [3] = assay: Antitumor activity against mouse B16F10 cells xenografted in C57BL/6 mouse assessed as tumor volume at 50 mg/kg/day, po after 17 days; format: functional
[4] = AUC in CD1 mouse at 10 mg/kg, po; format: ADME, organism-based; set-up: dose 10 mg/kg, route oral; conditions: plasma
Summary of the method: (§1)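 Mouse PK: oral dose 10 mg/kg in 2.5% EtOH, 1 drop Tween-80, 25% PEG400 in PBS; iv dose 3 mg/kg in 2.5% EtOH, 5% DMSO, 1 drop Tween-80, 25% PEG400 in PBS. Oral bioavailability, iv half-life, oral AUC and Cmax derived from plasma profiles.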

[5] = Half life in CD1 mouse at 3 mg/kg, iv; format: ADME, organism-based; set-up: dose 3 mg/kg, route intravenous; conditions: in vivo
Summary of the method: as §1

[6] = Cmax in CD1 mouse at 10 mg/kg, po; format: ADME, organism-based; set-up: dose 10 mg/kg, route oral; conditions: in vivo
Summary of the method: as §1

[7] = Oral bioavailability in CD1 mouse at 10 mg/kg; format: ADME, organism-based; conditions: in vivo
Summary of the method: as §1

[8] = molecular target: Poly [ADP-ribose] polymerase 2 (Homo sapiens, UniProt Q9UGN5); assay: Inhibition of human recombinant PARP2
Chain of Poly [ADP-ribose] polymerase 2 (Q9UGN5 whole entry): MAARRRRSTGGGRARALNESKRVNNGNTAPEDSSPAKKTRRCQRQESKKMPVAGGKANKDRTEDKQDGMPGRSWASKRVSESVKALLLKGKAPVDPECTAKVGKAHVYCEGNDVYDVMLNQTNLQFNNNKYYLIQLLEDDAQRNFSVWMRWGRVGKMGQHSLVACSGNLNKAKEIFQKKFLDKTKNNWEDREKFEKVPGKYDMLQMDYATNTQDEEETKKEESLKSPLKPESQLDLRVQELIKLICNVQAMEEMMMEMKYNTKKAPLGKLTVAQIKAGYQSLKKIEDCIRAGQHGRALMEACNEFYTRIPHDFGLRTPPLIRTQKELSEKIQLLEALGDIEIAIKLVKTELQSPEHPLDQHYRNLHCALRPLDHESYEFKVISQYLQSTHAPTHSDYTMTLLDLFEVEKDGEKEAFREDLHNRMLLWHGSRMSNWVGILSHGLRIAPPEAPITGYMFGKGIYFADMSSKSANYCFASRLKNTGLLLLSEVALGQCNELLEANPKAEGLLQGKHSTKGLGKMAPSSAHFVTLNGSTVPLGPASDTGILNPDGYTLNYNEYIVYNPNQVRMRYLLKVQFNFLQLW

AUC [4] | half-life [5] | Cmax [6] | bioavailability [7] | Ki [8] | Structure (SMILES) | also measured
– | – | – | – | – | O=P1(N(CCCl)CCCl)NCCCO1 (centres undefined) [CYCLOPHOSPHAMIDE ANHYDROUS] | inhibition in vivo at 12.5 mg/kg/day (MX1): 73%
– | – | – | – | – | Cn1nnc2c(C(N)=O)ncn2c1=O [TEMOZOLOMIDE] | Activity (B16-F10 [1]): 1198 mm3; inhibition in vivo at 50 mg/kg/day (B16-F10 [2]): 65%; Activity (B16-F10 [3]): 2318 mm3
1500 ng·h/mL | 30 min | 1000 ng/mL | 100% | 4 nM | C[C@]1(c2nc3c(C(N)=O)cc(F)cc3[nH]2)CCCN1 | –
200 ng·h/mL | 33 min | 100 ng/mL | 36% | – | CN1CCCC1(C)c1nc2c(C(N)=O)cccc2[nH]1 (centres undefined) | –
– | – | – | – | 2 nM | CC1(c2nc3c(C(N)=O)cccc3[nH]2)CCNC1 (centres undefined) | –
